Assay: Toxicity liver stage against HepG2, at 10uM
Type: cell-based
Design: test concentration 10 uM, cell line HepG2-A16-CD81EGFP
Conditions: human, HepG2-A16-CD81EGFP cells; read-out: INHIBITION
Method in brief: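 Uninfected HepG2-A16-CD81EGFP cells, 3 × 10^3 per well, 1536-well, plated on prespotted compound at 10 μM final, parasite-free screening media added to match infected plates; puromycin 10 μM positive, DMSO 0.5% negative; run in parallel with 48 h PbLuc assay at 37 °C, 5% CO2; viability by CellTiter-Glo luminescence, normalized to controls.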

| Compound | cytotoxicity at 10 µM [%] |
| --- | --- |
| O=C(NCc1ccc(Cl)cc1)[C@@H]1Cc2[nH]cnc2CN1CC1CC1 | 3.67 |
| Cn1nc(-c2cccs2)cc1[C@H]1CN2CC[C@H]1C[C@@H]2CNS(C)(=O)=O | -1.39 |
| Cc1cccc(CN2C[C@@H]3CN(C(=O)c4cnccn4)C[C@@H]3C2=O)c1 | 2.43 |
| CC(C)NC(=O)C1CN(C(=O)CCc2ccccc2)CC12CCOCC2 (configuration not stated) | -3 |
| CCOc1ccc(NC(=O)Cn2cc(I)cn2)cc1 | 9.84 |
| Cc1ccsc1C(=O)N1CC(C(=O)NCC2CC2)C2(CCOCC2)C1 (configuration not stated) | 0.955 |
| CCN(CC)C(=O)c1ccn(COc2c(Cl)cccc2Cl)n1 | 11.6 |
| Cc1nn(C)c(C)c1CN1CCN(CC2(O)CCCN(C)C2)CC1 (configuration not stated) | 9.07 |
| COCCCNC(=O)CCn1ncc2c(Cl)cccc21 | 7.72 |
| CCn1nc(C)cc1NC(=O)CCn1nc(C)c2ccccc21 | 4.98 |
| CCN(CC)C(=O)c1cc(C2(C)CCN(C(C)=O)CC2)nc(C)n1 | 5.27 |
| CN1CCc2nc3cc(C(=O)NCc4cccs4)ccc3c(=O)n2CC1 | 0.207 |
| Cc1cc2nccc(C3CCN(C(=O)c4ccccc4F)CC3)n2n1 | 1.16 |
| Cc1ncsc1CN1CCOC(C)(C(=O)N(C)C)C1 (configuration not stated) | 12.1 |
| CCS(=O)(=O)N1CCC(n2nc(-c3cc(C)oc3C)ccc2=O)CC1 | 8.82 |
| COc1cccc(-c2nccc(C3CCCN3C)n2)c1 (configuration not stated) | 9.27 |
| CC(C)C1=NOC2(CCN(C(=O)C3CCCC3)CC2)C1 | 6.69 |
| OC1(CNc2ccccc2)CCNCC1 | -1.9 |
| O=C(COc1ccc(Cl)cc1)NCc1nncn1C1CC1 | 7.67 |
| CCc1cc(CNC(=O)c2cc(NC(=O)C(C)C)ccc2Cl)[nH]n1 | 9.36 |
| O=C(C(c1ccccc1)S(=O)(=O)c1ccccc1)N1CCCCC1 (configuration not stated) | -6.01 |
| NC(=O)CC1CCN(S(=O)(=O)c2cnn(-c3ccccc3)c2)CC1 | 12 |
| CS(=O)(=O)CCCN1CCN(C(C#N)c2ccccc2)CC1 (configuration not stated) | -3.14 |

| Compound | cytotoxicity at 10 µM [%] |
| --- | --- |
| CN(Cc1ccccn1)C(=O)CNC(=O)N1CCc2ccccc2C1 | 2.8 |
| COc1ccc(CN(C)C(=O)CN2CC(n3cccn3)C2)cc1F | -0.717 |
| Cc1cccnc1NC(=O)c1ccc(F)c(S(=O)(=O)NC2CC2)c1 | 1.77 |
| CC(C)COc1cncc(N(C)C2CCN(c3ncccn3)CC2)n1 | 0.583 |
| Cc1cc(C2CCCN(C(=O)COc3ccccc3F)C2)n[nH]1 (configuration not stated) | 7.45 |
| CCn1cnnc1CNC(=O)N(C)Cc1ccc(Cl)cc1Cl | -17.7 |
| COC(=O)N1CCCC(NC(=O)NCc2nc(C)cs2)C1 (configuration not stated) | 7.25 |
| Cc1cccnc1CNc1ccc(C(=O)N2CCc3ccccc32)cn1 | -0.608 |
| Cc1nnc(SCc2cccc(F)c2)n1CC(N)=O | -6.58 |
| COc1ccc(CCNC(=O)C(C)Nc2cccc(C)c2C)cc1 (configuration not stated) | -5.91 |
| Cc1cc(F)cc2c(N3CCC(S(N)(=O)=O)CC3)c(C#N)cnc12 | 0.79 |
| COCc1nccc(C2CCCN(Cc3cccc(F)c3)C2)n1 (configuration not stated) | 0.769 |
| CN1CCN(CC2CCN(C(=O)CCC3CCCCC3)CC2)CC1 | -3.68 |
| COCCNC(=O)c1ccoc1CN1c2ccccc2CC1C (configuration not stated) | 5.41 |
| Cc1cn(-c2ccccc2)nc1NS(=O)(=O)c1ccc(C(=O)O)cc1 | -5.51 |
| COc1c(C2CCCN2C(=O)c2cccn2C)c(C)nn1C (configuration not stated) | -1.88 |
| CCN1CCN(c2ccc(NC(C)c3nc(C(C)C)no3)c(C)c2)CC1 (configuration not stated) | -10 |
| Cc1nn(C)c(Cl)c1CNCCOc1ccc2c(c1)OCO2 | 1.52 |
| Cc1oc(CN(C)C(=O)c2ccc(Br)cc2)cc1C(=O)O | 5.5 |
| CC(SCc1ccc(Br)c2cccnc12)C(N)=O (configuration not stated) | 1.67 |
| CN(Cc1ncnn1C)C(=O)Nc1ccc(OC(F)F)cc1 | -0.778 |
| O=C(NCC1(c2ccc(F)cc2)CCC1)N1CCC2(C1)OCCO2 | 2.58 |
| Cc1cc(CNC2(c3ccccc3)CCCCC2)no1 | 2.94 |

| Compound | cytotoxicity at 10 µM [%] |
| --- | --- |
| CCOc1ccc(NC(C)c2nnnn2-c2ccccc2)cc1CO (configuration not stated) | -5 |
| Clc1cccc(CNc2cnn(CCN3CCCCC3)c2)c1 | 0.889 |
| Cc1nn(C)c2ncc(CN3CCN(Cc4ccco4)CC3)cc12 | 0.243 |
| Cc1cc(=O)n2nc(Oc3cc(Cl)cc(Cl)c3)sc2n1 | 16.8 |
| CC(CNC(=O)c1cnc[nH]1)Oc1ccc(Cl)cc1 (configuration not stated) | -7.09 |
| CC(C)(C)NC(=O)CNC(=O)CCc1ccccc1Br | 3.09 |
| CN(C)CC(=O)N1CCC2(CCN(Cc3ccccn3)C2=O)C1 (configuration not stated) | 1.23 |
| CC1(C)CC1(C(=O)N1CC(c2cccnc2)C1)c1ccc(F)cc1 (configuration not stated) | -9.41 |
| COc1ccc(-n2cccn2)c(CN2CCC(O)(CO)CC2)c1 | 3.4 |
| O=C1NCCCc2[nH]c(Cc3ccc(F)cc3)nc21 | -20.9 |
| CNc1nc(C(=O)N2CCCCC2c2ccc(CN(C)C)cc2)cs1 (configuration not stated) | -2.86 |
| CSCc1nc(CCNC(=O)C(N)c2c(C)n[nH]c2C)cs1 (configuration not stated) | -3.95 |
| CCC1(CO)CCCN(C(=O)c2cc(COc3cccc(F)c3)[nH]n2)C1 (configuration not stated) | 5.31 |
| Cc1nc[nH]c1CN1CCCC12CCN(c1ccccn1)CC2 | 4.55 |
| CC1(C)Cc2c(cnn2-c2ccccc2)C(NC2CCSCC2)C1 (configuration not stated) | -186 |
| CNc1ccc(Cl)cc1C(=O)N1CCC(Cn2cc(CN)nn2)CC1 | -2.37 |
| CN(C)CCn1ccnc1C1CCN(C(=O)CCc2cccnc2)CC1 | -2.21 |
| Cn1c(N2CCOCC2)nc2cc(C(=O)NCC(F)(F)F)ccc21 | 1.85 |
| CCCc1nnc(N2CCC(N3CCN(CCO)CC3)CC2)o1 | -4.95 |
| CCCc1noc(C2CC(=O)N(CCN(C)C)C2)n1 (configuration not stated) | 5.48 |
| COCCN1CC2(CCC1=O)CCN(Cc1cc(F)ccc1Cl)CC2 | 5.29 |
| O=C1NCC2(CCCN(C(=O)c3ccc4c(c3)CCO4)C2)O1 (configuration not stated) | 2.32 |
| CC(C)(O)c1cn(C2CCN(C(=O)CCC3CCCC3)CC2)nn1 | 1.2 |

| Compound | cytotoxicity at 10 µM [%] |
| --- | --- |
| CC(C)CN1CC(c2nc(CCc3ccccc3)n[nH]2)CC1=O (configuration not stated) | 6.08 |
| O=S1(=O)CCC(n2nc(COc3ccccc3)nc2-c2cnccn2)C1 (configuration not stated) | -4.64 |
| O=C(CCCn1cncn1)N1CCC2(CCCNC2=O)C1 (configuration not stated) | -3.89 |
| O=C1NCCCC12CCN(Cc1ccc(-c3ccccc3)s1)C2 (configuration not stated) | 16.9 |
| CCn1c(C2CCNCC2)nn(CCn2ccc(C)n2)c1=O | 2.6 |
| COC(=O)N1CCCCC1C(=O)N1CCC(c2ccncc2)CC1 (configuration not stated) | 11.7 |
| Cn1c(CN2CCCC2)nnc1C1CCCN(C(=O)CN2CCCC2)C1 (configuration not stated) | -1.9 |
| COc1ncccc1C(=O)N(C)Cc1nc(-c2ccccn2)no1 | 3.38 |
| CCS(=O)(=O)c1ncc(CN(C)Cc2ccccn2)n1CCOC | -13.3 |
| C[C@@H]1CN(C2(C(=O)N3CCOCC3)Cc3ccccc3C2)C[C@H](C)O1 | 1.12 |
| COc1cc2nc3n(c(=O)c2cc1OC)CCN(C(C)=O)CC3 | -2.65 |
| Cc1nn(C)c(Cl)c1C1CCCN1Cc1noc(C2CC2)n1 (configuration not stated) | -1.64 |
| OCCn1nccc1C1CCN(CCOc2ccccc2Cl)CC1 | -5.04 |
| O=c1[nH]c(CN2CCCC(Cn3cncn3)C2)nc2ccccc12 (configuration not stated) | -12.4 |
| CCn1ccnc1CN1CCN(C(C)C(=O)N2CCCC2)CC1 (configuration not stated) | -3.97 |
| COc1ccc(OC)c(CNC(=O)N2CCC(n3cncn3)CC2)c1 | 2.46 |
| CCNC(c1cccnc1)c1ccc(F)c(C)c1 (configuration not stated) | -1.77 |
| COc1ccc(-n2ccc(C(=O)N3CCN(C)CC3C)n2)cc1 (configuration not stated) | -11.2 |
| COc1ccc(CCC(=O)NC2CCC(O)CC2)cc1OC (configuration not stated) | -5.26 |
| Cc1nccn1-c1cc(CNC(=O)CCC2CCCO2)ccn1 (configuration not stated) | -3.09 |
| Cc1nn(C)c(Cl)c1C1CCCN1C(=O)c1cc[nH]n1 (configuration not stated) | -5.55 |
| CCN(CC1CCOC1)C(=O)Nc1ccc(-n2cncn2)nc1 (configuration not stated) | -6.92 |
| COc1cc(C)nc(N2CCN(C(=O)COCC(F)(F)F)CC2)n1 | -9.62 |

| Compound | cytotoxicity at 10 µM [%] |
| --- | --- |
| Cc1cc(C)n(CC(=O)N2CCC(NS(C)(=O)=O)CC2)n1 | 3.18 |
| COc1cc(CNC(=O)Nc2cc(C(F)(F)F)c[nH]c2=O)ccn1 | 1.53 |
| COc1cc(CNc2cnn(C)c2)cc2c1OCCO2 | -10.8 |
| Cc1cc(CN2CCN(C(=O)NC(C)c3cccnc3)CC2)on1 (configuration not stated) | -7.93 |
| Cc1cc(C)n(CC2CCCN2C(=O)CCc2cscn2)n1 (configuration not stated) | -10.4 |
| O=C1CC(N(C(=O)c2ccc3[nH]c4c(c3c2)CCCC4)C2CC2)C(=O)N1 (configuration not stated) | -3.79 |
| Cc1cc(C(=O)N2CCCC(c3noc(C)n3)C2)[nH]n1 (configuration not stated) | -6.67 |
| CCOc1cccc2c1OCC(C(=O)NS(=O)(=O)c1ccc(C)s1)=C2 | -9.02 |
| CCS(=O)(=O)CCN1CCC(N(C)Cc2noc(C(C)C)n2)C1 (configuration not stated) | -5.55 |
| CCC(O)CN1CCN(C(=O)c2sccc2OC)CC1 (configuration not stated) | -7.25 |
| Cc1n[nH]c(C2CN(C(=O)c3ccnc(C4CC4)n3)CCO2)n1 (configuration not stated) | 1.85 |
| Cc1nc(C)n(CC2CCCN(CCC(=O)N3CCCCC3)C2)n1 (configuration not stated) | 3.9 |
| Cn1cnnc1C1CCCN(C(=O)c2ccc3c(c2)OCCCO3)C1 (configuration not stated) | 3.66 |
| O=C1COC2(CCN(Cc3cccs3)CC2)CN1c1ccsc1 | -125 |
| CCS(=O)(=O)N[C@@H]1CN(Cc2cc(C)on2)C[C@@H]2CCCO[C@@H]21 | -6.01 |
| Cc1cnc(CN(C)C2CCN(CC(=O)Nc3nncs3)C2)o1 (configuration not stated) | 1.76 |
| COc1cccc(CNC(C)Cn2cccn2)c1OC (configuration not stated) | -4.84 |
| CN1CCc2ncc(CNC(=O)c3cccn3C)n2CC1 | 1.27 |
| CCn1nnc2c1C(COC)CN(Cc1ccsc1)C2 (configuration not stated) | 2.3 |
| O=C(NCC1CCC(c2ccnc3ncnn23)CC1)C1CC1 (configuration not stated) | 9.17 |
